High-throughput results (PubChem BioAssay)
The list is not random: actives were taken first. Their share in the collection is about 2.1%.
F508del corr = F508del CFTR correction, initial screen, CFBE line, single point; 350,000 tested, 0.36% active; AID 720511, 2013; CFBE cells, YFP halide quenching; stimulated with forskolin plus potentiator P3; % fluorescence drop versus neutral controls; activity (quench increase), % at 7.58 µM;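 active = mean added fluorescence quench of at least 8% versus neutral control, with both replicates also reaching 8%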;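 also: cells transiently co-express mutant CFTR-F508del with the halide-sensitive YFP; corrector assay measuring rescue of mutant channel to the surface after 24 h compound exposure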
MC4R antagonist = MC4R antagonists of cAMP signaling, primary screen, cell-based, TR-FRET, antagonist arm of biased-ligand search | Melanocortin receptor 4 (Homo sapiens), P32245 | MC4R-expressing cells, MTII-stimulated cAMP, LANCE TR-FRET | inhibition, % at 6.5 µM | 360,000 tested, 0.48% active;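 active = inhibition above its plate's cutoff, the mean of tested wells on that plate plus 3 SD, cut at about 29% in these data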
Target sequence (P32245 whole entry, looked up): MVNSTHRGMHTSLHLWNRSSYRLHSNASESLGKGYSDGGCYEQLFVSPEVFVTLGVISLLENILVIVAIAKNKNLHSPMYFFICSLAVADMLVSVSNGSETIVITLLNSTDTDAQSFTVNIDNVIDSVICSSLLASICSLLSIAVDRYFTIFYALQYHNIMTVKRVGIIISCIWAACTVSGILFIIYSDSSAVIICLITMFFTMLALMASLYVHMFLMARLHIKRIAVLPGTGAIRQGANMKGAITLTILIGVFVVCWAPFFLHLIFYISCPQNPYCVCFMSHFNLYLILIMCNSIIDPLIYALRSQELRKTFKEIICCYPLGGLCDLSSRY
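System: U2OS cells stably expressing human melanocortin 4 receptor (MC4R). Reagent: Melanotan II challenge after compound preincubation. Doses: 6.5 µM. Times: 30-min compound, 1-h challenge, 1-h detection, room temperature. Measured by: TR-FRET with Eu-cAMP and labeled anti-cAMP, 671 nm. Replicates: singlicate.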
SMARCA2 activ = SMARCA2 (BRM) function activators, primary screen, cell-based, luminescence, high throughput; MG213 cells, MMTV-luciferase reporter, dexamethasone, overnight; activation, % at 9.1 µM; 370,000 tested, 1% active; in the data active = activation above about 7.8%
MC4R barr agon = MC4R agonists recruiting beta-arrestin, primary screen, cell-based, luminescence, agonist arm of biased-ligand search; U2OS MC4R beta-arrestin complementation; percent of melanotan II response, DMSO zero; activation, % at 8.9 µM; 360,000 tested, 0.98% active;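 active = activation above a per-plate cutoff, the mean activation of sample wells on that plate plus 3 SD, cut at about 8% in these data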
SMARCA2 act conf = SMARCA2 (BRM) function activators, confirmation, cell-based, luminescence, triplicate. 3,500 tested, 30% active. MG213 cells, MMTV-luciferase with dexamethasone, overnight; MG213 cells expressing E1A, Rb sequestered; DMSO wells 0%, reference activator 100%. shares compounds with SMARCA2 activ. activation, % at 9.1 µM. AID 652260, 2013;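 active = activation above its plate's cutoff, the mean activation of tested wells plus 3 SD, cut at about 7.9% in these data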
GAL4-VP16 Luc = GAL4-VP16 luciferase reporter activation, counter-screen for SMARCA2 (BRM) activator project, cell-based, pG5luc, luminescence, high throughput. activation, % at 9.1 µM. 3,500 tested, 41% active. HEK293 GAL4-VP16 pG5luc reporter; scaled: DMSO wells 0%, SAHA wells 100%. AID 686939, 2013. shares compounds with SMARCA2 activ;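 active = activation above the solvent-only control well mean plus 3 SD, averaged across control plates, cut at about 5.2% in these data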
Large screens that a line does not name were inactive (follow-up assays come after a bar, where shown); ! = not confirmed by another sample.

O=C(c1ccco1)N1CCc2ccccc21	SMARCA2 activ 8.5 | SMARCA2 act conf inactive | GAL4-VP16 Luc inactive
O=C(/C=C/c1cccs1)Nc1ccncc1	none
O=C1/C(=C\c2ccc([N+](=O)[O-])cc2)CCc2ccccc21	none (no result: F508del corr)
CC1Cc2ccccc2N1C(=O)/C=C/c1cccc(F)c1 (configuration not stated)	SMARCA2 activ 8.2 | SMARCA2 act conf inactive | GAL4-VP16 Luc 9.9
C[C@@H]1CN([C@H](C)CO)S(=O)(=O)c2ccc(C#CCN(C)C)cc2O[C@H]1CN(C)Cc1ccccn1	none (no result: MC4R antagonist, SMARCA2 activ, MC4R barr agon)
O=C(CCc1ccccc1)Nc1ccccc1[N+](=O)[O-]	SMARCA2 activ 8.2 (no result: F508del corr) | SMARCA2 act conf 15 | GAL4-VP16 Luc 5.3
O=C(Cn1sc2ccccc2c1=O)Nc1ccc(Br)cc1	none
CCN1CC(c2ccccc2)C(c2ccc(Cl)cc2)=N1 (configuration not stated)	SMARCA2 activ 8.3 | SMARCA2 act conf inactive | GAL4-VP16 Luc inactive
Cc1cccc(NC(=O)C2CCCN2C(=O)OCc2ccccc2)c1 (configuration not stated)	none
CCC(=O)Nc1cc(-c2cc3ccccc3oc2=O)ccc1OC	SMARCA2 activ 9.3 | SMARCA2 act conf 11 | GAL4-VP16 Luc 9.6
COc1ccc(/C=C2/SC(=S)N(CCC(=O)O)C2=O)cc1	none (no result: F508del corr)
CCOC(=O)c1ccc(CNCc2ccc(C)cc2)cc1	SMARCA2 activ 9.1 (no result: F508del corr) | SMARCA2 act conf inactive | GAL4-VP16 Luc inactive
Cc1ccc(C(=O)Nc2ccc(NC(=O)c3cccs3)cc2)cc1[N+](=O)[O-]	SMARCA2 activ 9.0 | SMARCA2 act conf inactive | GAL4-VP16 Luc inactive
CN(C)c1ccc(/C=C/C(=O)c2ccccc2)cc1[N+](=O)[O-]	SMARCA2 activ 9.3 (no result: F508del corr) | SMARCA2 act conf inactive | GAL4-VP16 Luc inactive
Cc1cccc2nc(CSc3nnc4ccccn34)cn12	SMARCA2 activ 8.4 (no result: F508del corr) | SMARCA2 act conf 9.9 | GAL4-VP16 Luc 12
Cn1cnc([N+](=O)[O-])c1Sc1ncn[nH]1	SMARCA2 activ 8.3 | SMARCA2 act conf inactive | GAL4-VP16 Luc inactive
COc1cccc(-n2c(CN3CCN(Cc4ccccc4)CC3)nc3ccc([N+](=O)[O-])cc3c2=O)c1	SMARCA2 activ 11.5 (no result: F508del corr, MC4R antagonist, MC4R barr agon) | SMARCA2 act conf inactive | GAL4-VP16 Luc inactive
CCC(=O)N1[C@H](CO)[C@@H](c2ccc(-c3ccc(F)cc3)cc2)[C@@H]1CNC(C)=O	none (no result: MC4R antagonist, SMARCA2 activ, MC4R barr agon)
Cc1cc2nnc(SCC(=O)NCc3cccs3)n2c2ccccc12	none (no result: F508del corr)
O=C(NC[C@@H]1CC[C@H]2[C@H](CN2Cc2cccc(Cl)c2)O1)C1CC1	none (no result: MC4R antagonist, SMARCA2 activ, MC4R barr agon)
Cc1ccc(-n2c(=O)cc(N3CCC(C)CC3)[nH]c2=O)cc1	SMARCA2 activ 8.2 (no result: F508del corr) | SMARCA2 act conf inactive | GAL4-VP16 Luc inactive
N#C/C(=C\c1ccc(OC(=O)c2cccs2)cc1)c1nc2ccccc2[nH]1	SMARCA2 activ 12.8 (no result: F508del corr) | SMARCA2 act conf 8.5 | GAL4-VP16 Luc 6.2
CC1CCN(S(=O)(=O)c2ccc3nc(-c4ccccn4)cc(C(=O)NCCN(C)Cc4ccccc4)c3c2)CC1	SMARCA2 activ 8.3 | SMARCA2 act conf 27.4 | GAL4-VP16 Luc inactive
CC(C)Oc1ccc(CNC(=S)N/N=C/c2ccc([N+](=O)[O-])cc2)cc1	SMARCA2 activ 10.2 | SMARCA2 act conf inactive | GAL4-VP16 Luc inactive
C/C(=N\NC(=S)Nc1ccccc1)C1Cc2ccccc2C(=O)O1 (configuration not stated)	SMARCA2 activ 8.3 | SMARCA2 act conf inactive | GAL4-VP16 Luc inactive
COc1ccc(C(=O)Nc2ccc(NC(=O)c3cccs3)cc2)cc1[N+](=O)[O-]	none
COc1ccccc1Cc1c(-c2ccccc2)nc2ccc(Cl)cn12	SMARCA2 activ 10.9 (no result: MC4R antagonist, MC4R barr agon) | SMARCA2 act conf inactive | GAL4-VP16 Luc inactive
COc1ccccc1C1CC(=O)Nc2cc(C)c(C)cc21 (configuration not stated)	F508del corr inconclusive
CCCNC(=O)C[C@@H]1CC[C@H]2[C@@H](COc3ccc(NC(=O)c4cccc(OC)c4)cc3C(=O)N2C)O1	none (no result: MC4R antagonist, SMARCA2 activ, MC4R barr agon)
COc1ccccc1C#Cc1cnc2c(c1)C(=O)N([C@@H](C)CO)C[C@H](C)[C@H](CN(C)C(C)=O)O2	none (no result: MC4R antagonist, SMARCA2 activ, MC4R barr agon)
COc1ccc2c(CCNC(=O)c3ccco3)c[nH]c2c1	SMARCA2 activ 9.6 | SMARCA2 act conf inactive | GAL4-VP16 Luc inactive
COc1ccc(S(=O)(=O)N(C)C[C@H]2Oc3ccc(NS(=O)(=O)c4ccc(C)cc4)cc3CC(=O)N([C@H](C)CO)C[C@@H]2C)cc1	none (no result: MC4R antagonist, SMARCA2 activ, MC4R barr agon)
Clc1cccc(-c2nc3ccc(Cl)cn3c2Cc2ccccc2)c1	SMARCA2 activ 8.2 (no result: MC4R antagonist, MC4R barr agon) | SMARCA2 act conf inactive | GAL4-VP16 Luc inactive
O=C(Nc1ccc(F)cc1)N1CCCCN2[C@H](CO)[C@H](c3ccc(-c4cccc(F)c4)cc3)[C@H]2C1	none (no result: MC4R antagonist, SMARCA2 activ, MC4R barr agon)
CO[C@H]1CN(C)C(=O)c2ccc(NC(=O)c3cccc(F)c3)cc2OC[C@H](C)N(C(C)=O)C[C@H]1C	none (no result: MC4R antagonist, SMARCA2 activ, MC4R barr agon)
CCNC(=O)Nc1ccc2c(c1)C(=O)N(C)[C@H]1CC[C@@H](CC(=O)NCc3cccc(F)c3)O[C@@H]1CO2	none (no result: MC4R antagonist, SMARCA2 activ, MC4R barr agon)
O=C(N/N=C/c1ccccn1)c1ccc(Cl)cc1	SMARCA2 activ 13.3 | SMARCA2 act conf inactive | GAL4-VP16 Luc 20.8
OC1CCCN(Cc2ccc3ccc4cccc5ccc2c3c45)C1 (configuration not stated)	SMARCA2 activ 11 (no result: F508del corr) | SMARCA2 act conf 25 | GAL4-VP16 Luc inactive
CC(=O)N(C)C[C@@H]1Oc2cc(C#Cc3cccnc3)ccc2S(=O)(=O)N([C@H](C)CO)C[C@@H]1C	none (no result: MC4R antagonist, SMARCA2 activ, MC4R barr agon)
Cc1noc(C)c1NC(=O)Nc1ccc2c(c1)C(=O)N([C@@H](C)CO)C[C@H](C)[C@@H](CN(C)C(=O)Nc1ccc(C(F)(F)F)cc1)OCCCC[C@@H](C)O2	none (no result: MC4R antagonist, SMARCA2 activ, MC4R barr agon)
CCN(CC)C(=S)SCC(=O)Nc1nc(=O)c2ccccc2s1	SMARCA2 activ 8.5 | SMARCA2 act conf inactive | GAL4-VP16 Luc inactive
CC(=O)C1CCC2C3CC=C4CC(SC(=N)N)CCC4(C)C3CCC12C (configuration not stated)	SMARCA2 activ 10.3, MC4R barr agon 15.2 | SMARCA2 act conf inactive | GAL4-VP16 Luc inactive
CCC(=O)NC(c1ccccc1)c1nc2ccccc2[nH]1 (configuration not stated)	SMARCA2 activ 8.5 (no result: F508del corr) | SMARCA2 act conf inactive | GAL4-VP16 Luc inactive
C/C=C/c1ccc2c(c1)O[C@H](CN(C)C(=O)C1CC1)[C@H](C)CN([C@H](C)CO)S2(=O)=O	none (no result: MC4R antagonist, SMARCA2 activ, MC4R barr agon)
COc1cc(C2C3=C(COC3=O)Oc3cc4c(cc32)OCO4)cc(OC)c1OC (configuration not stated)	none
CN(C)c1ccc(C(=O)/C=C/c2ccccc2)cc1	SMARCA2 activ 10 | SMARCA2 act conf 8.6 | GAL4-VP16 Luc 14
CC(=O)c1nn(-c2ccccc2)cc1C(=O)c1ccc(C)cc1	none
O=C(CNC(=O)c1ccccc1Cl)c1ccccc1	none
Cc1ccc(Cc2cnc(NC(=O)C3CCCO3)s2)cc1 (configuration not stated)	SMARCA2 activ 8.8 (no result: F508del corr) | SMARCA2 act conf 10.5 | GAL4-VP16 Luc 7.9
O=C(O)Cn1cc(/C=c2/sc3nc4ccccc4n3c2=O)c2ccccc21	SMARCA2 activ 10 | SMARCA2 act conf inactive | GAL4-VP16 Luc 8.8
